Calls of active or inactive are those of the source. No cut-off for these calls is given here.
How the values were obtained:
[1] = biological target: Retinol-binding protein 4 (Homo sapiens, UniProt P02753); experiment: Displacement of [3H]-all trans retinol from human urine biotinylated RBP4 incubated for 16 hrs measured by Scintillation Proximity Assay
[2] = Microsomal stability in mouse liver microsomes assessed as parent compound remaining measured after 30 min; type: ADME, Microsome; conditions: 0.5 h
[3] = biological target: CYP2C9 (Homo sapiens, UniProt P11712); experiment: Inhibition of CYP2C9 (unknown origin) at 10 uM relative to control; type: ADME
Sequence of CYP2C9 (P11712 whole entry): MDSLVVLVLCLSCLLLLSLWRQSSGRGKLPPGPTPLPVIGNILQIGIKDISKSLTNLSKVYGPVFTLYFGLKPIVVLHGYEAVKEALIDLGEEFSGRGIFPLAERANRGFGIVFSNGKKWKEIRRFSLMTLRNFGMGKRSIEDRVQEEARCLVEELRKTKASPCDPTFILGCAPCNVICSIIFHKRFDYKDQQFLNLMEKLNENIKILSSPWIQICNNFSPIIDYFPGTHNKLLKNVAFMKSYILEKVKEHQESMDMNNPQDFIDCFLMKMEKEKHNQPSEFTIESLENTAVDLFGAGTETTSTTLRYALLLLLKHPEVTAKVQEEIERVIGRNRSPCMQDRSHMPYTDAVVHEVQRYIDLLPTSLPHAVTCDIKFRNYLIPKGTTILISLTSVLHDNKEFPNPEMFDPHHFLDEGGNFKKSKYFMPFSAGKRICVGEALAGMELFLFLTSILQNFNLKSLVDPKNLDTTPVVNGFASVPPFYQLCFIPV

[4] = biological target: CYP2D6 (Homo sapiens, UniProt P10635); experiment: Inhibition of CYP2D6 (unknown origin) at 10 uM relative to control; type: ADME
Sequence of CYP2D6 (P10635 whole entry): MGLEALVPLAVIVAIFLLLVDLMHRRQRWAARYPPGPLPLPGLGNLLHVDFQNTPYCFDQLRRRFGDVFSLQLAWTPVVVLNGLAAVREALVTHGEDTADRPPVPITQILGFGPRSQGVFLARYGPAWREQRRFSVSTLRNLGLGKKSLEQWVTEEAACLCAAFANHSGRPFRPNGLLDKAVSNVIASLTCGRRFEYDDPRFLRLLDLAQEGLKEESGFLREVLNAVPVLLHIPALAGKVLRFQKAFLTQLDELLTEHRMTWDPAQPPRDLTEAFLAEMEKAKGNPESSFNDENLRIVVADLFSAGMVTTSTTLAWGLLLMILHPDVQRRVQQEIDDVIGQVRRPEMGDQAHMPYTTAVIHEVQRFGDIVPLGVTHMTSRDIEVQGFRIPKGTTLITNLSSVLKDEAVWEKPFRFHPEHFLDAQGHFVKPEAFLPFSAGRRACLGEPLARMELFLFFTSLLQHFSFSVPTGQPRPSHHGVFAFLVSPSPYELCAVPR

[5] = biological target: CYP3A4 (Homo sapiens, UniProt P08684); experiment: (§1) Inhibition of CYP3A4 (unknown origin) at 10 uM relative to control; type: ADME
Sequence of CYP3A4 (P08684 whole entry): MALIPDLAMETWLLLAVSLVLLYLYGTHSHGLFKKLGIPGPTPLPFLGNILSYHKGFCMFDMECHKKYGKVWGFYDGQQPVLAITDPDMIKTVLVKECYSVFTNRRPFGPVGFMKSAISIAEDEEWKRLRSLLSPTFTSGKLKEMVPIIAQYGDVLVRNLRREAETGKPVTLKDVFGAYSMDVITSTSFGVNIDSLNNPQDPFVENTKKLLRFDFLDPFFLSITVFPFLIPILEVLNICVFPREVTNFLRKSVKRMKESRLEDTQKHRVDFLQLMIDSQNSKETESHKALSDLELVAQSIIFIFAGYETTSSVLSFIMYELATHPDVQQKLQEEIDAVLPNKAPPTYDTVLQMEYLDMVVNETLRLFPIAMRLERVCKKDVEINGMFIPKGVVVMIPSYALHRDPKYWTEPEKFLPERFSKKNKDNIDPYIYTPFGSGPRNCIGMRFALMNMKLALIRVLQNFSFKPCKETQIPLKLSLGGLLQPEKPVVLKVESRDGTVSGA

[6] = Plasma protein binding in human; type: ADME, cell-free
[7] = tested on: Mus musculus; experiment: Reduction in serum RBP4 level in mouse measured at 25 mg/kg, po administered as single dose measured after 2 hrs; type: functional
[8] = Clearance in male CD-1 mouse at 2 mg/kg, iv; type: ADME, organism-based; conditions: in vivo
Summary of the method: (§2)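 Adult male CD-1 mice, drug naïve, three per group; single 2 mg/kg IV bolus in 3% dimethylacetamide/45% PEG300/12% ethanol/40% sterile water. Compound measured in blood over time. CL is total body clearance, t1/2 is the terminal elimination phase half-life, Vss is volume of distribution at steady state. Reported as mean (SD).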

[9] = Half life in male CD-1 mouse at 2 mg/kg, iv; type: ADME, organism-based; conditions: in vivo; summary of the method: as §2
[10] = Volume of distribution at steady state in male CD-1 mouse at 2 mg/kg, iv; type: ADME, organism-based; conditions: in vivo, read-out: Vdss; summary of the method: as §2
[11] = AUClast in male CD-1 mouse at 2 mg/kg, iv; type: ADME, organism-based; parameters: route intravenous, time 0 - last, dose 2 mg/kg; conditions: in vivo
Summary of the method: (§3)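 Groups of three drug-naive adult male CD-1 mice; IV dose 2 mg/kg in 3% dimethylacetamide/45% PEG300/12% ethanol/40% sterile water; PO dose 5 mg/kg in 2% Tween 80 in 0.9% saline. Compound measured in blood; AUC_last to last quantifiable time point, AUC_INF extrapolated to infinity; Cmax is maximum observed blood concentration. Mean (SD).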

[12] = AUC in male CD-1 mouse at 2 mg/kg, iv; type: ADME, organism-based; parameters: dose 2 mg/kg; conditions: in vivo; summary of the method: as §3
[13] = biological target: Voltage-gated inwardly rectifying potassium channel KCNH2 (Homo sapiens, UniProt Q12809); experiment: Inhibition of human ERG
Sequence of Voltage-gated inwardly rectifying potassium channel KCNH2 (Q12809 whole entry): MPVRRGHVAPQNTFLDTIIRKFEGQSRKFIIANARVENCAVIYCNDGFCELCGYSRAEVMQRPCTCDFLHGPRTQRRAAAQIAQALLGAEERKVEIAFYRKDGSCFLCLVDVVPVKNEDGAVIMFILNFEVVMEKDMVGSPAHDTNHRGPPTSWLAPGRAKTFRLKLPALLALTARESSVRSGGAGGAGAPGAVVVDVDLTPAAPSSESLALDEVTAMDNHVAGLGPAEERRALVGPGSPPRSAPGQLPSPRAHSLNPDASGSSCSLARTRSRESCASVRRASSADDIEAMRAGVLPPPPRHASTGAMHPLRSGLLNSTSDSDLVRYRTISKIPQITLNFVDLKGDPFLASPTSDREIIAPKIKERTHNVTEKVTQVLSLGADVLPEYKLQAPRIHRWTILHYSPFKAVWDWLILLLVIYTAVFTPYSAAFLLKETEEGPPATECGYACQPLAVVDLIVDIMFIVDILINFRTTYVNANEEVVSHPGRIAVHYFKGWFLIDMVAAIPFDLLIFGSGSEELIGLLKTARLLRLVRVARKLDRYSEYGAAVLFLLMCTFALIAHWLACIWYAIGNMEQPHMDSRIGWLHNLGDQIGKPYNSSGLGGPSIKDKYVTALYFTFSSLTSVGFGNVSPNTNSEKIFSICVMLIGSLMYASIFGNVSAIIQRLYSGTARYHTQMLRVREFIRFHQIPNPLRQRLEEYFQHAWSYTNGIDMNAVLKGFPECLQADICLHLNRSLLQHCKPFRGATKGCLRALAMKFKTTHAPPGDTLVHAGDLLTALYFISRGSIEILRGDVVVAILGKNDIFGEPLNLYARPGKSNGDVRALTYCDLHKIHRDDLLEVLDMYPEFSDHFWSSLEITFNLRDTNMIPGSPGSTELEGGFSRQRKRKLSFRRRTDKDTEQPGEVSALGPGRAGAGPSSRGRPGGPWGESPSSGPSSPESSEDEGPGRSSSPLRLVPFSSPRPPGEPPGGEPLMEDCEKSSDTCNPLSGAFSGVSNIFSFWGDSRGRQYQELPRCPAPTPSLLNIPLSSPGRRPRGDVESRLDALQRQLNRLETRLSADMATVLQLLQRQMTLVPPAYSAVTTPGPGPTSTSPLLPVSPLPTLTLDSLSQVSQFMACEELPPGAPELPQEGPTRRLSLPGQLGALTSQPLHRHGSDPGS

[14] = Cmax in male CD-1 mouse at 5 mg/kg, po; type: ADME, organism-based; parameters: route oral, dose 5 mg/kg; conditions: in vivo; summary of the method: as §3
[15] = Half life in male CD-1 mouse at 5mg/kg, po; type: ADME, organism-based; conditions: in vivo
Summary of the method: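 Adult male CD-1 mice, drug naïve, three per group; single 5 mg/kg oral dose in 2% Tween 80 in 0.9% saline. Blood compound levels followed over time; apparent terminal-phase half-life reported as mean (SD).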

[16] = AUClast in male CD-1 mouse at 5 mg/kg, po; type: ADME, organism-based; parameters: time 0 - last, route oral, dose 5 mg/kg; conditions: in vivo; summary of the method: as §3
[17] = AUC (infinity) in male CD-1 mouse at 5 mg/kg, po; type: ADME, organism-based; parameters: time infinity, route oral, dose 5 mg/kg; conditions: in vivo; summary of the method: as §3
[18] = biological target: T1, Peroxisome proliferator-activated receptor gamma (Homo sapiens, UniProt P37231); experiment: Activity at PPARgamma (unknown origin)
T1 sequence (P37231 whole entry): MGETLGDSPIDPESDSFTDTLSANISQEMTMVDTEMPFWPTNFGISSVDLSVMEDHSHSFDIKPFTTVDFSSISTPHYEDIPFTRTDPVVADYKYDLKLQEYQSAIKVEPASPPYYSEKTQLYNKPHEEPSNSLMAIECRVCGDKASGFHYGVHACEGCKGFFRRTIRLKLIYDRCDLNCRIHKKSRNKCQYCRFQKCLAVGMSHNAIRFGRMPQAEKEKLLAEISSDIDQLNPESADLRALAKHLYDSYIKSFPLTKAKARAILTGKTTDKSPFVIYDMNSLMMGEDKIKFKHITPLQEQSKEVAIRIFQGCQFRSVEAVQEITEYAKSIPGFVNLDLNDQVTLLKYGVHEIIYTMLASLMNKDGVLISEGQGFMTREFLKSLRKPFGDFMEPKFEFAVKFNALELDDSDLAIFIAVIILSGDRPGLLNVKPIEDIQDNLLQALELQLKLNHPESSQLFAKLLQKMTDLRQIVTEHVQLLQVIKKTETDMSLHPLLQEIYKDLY

[19] = in vivo; conditions: male, CD-1, mouse, iv, 2 mg/kg
[20] = Solubility of the compound at pH 7.4 in PBS; type: physicochemical
Summary of the method: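 Kinetic solubility in PBS, pH 7.4. Values above 200 μM are capped at the top assay concentration, 200 μM.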

[21] = Microsomal stability in human liver microsomes assessed as intrinsic clearance; type: ADME, Microsome
[22] = Microsomal stability in human liver microsomes assessed as parent compound remaining measured after 30 min; type: ADME, Microsome; conditions: 0.5 h
[23] = biological target: CYP2C19 (Homo sapiens, UniProt P33261); experiment: (§4) Inhibition of CYP2C19 (unknown origin) at 10 uM relative to control; type: ADME
Sequence of CYP2C19 (P33261 whole entry): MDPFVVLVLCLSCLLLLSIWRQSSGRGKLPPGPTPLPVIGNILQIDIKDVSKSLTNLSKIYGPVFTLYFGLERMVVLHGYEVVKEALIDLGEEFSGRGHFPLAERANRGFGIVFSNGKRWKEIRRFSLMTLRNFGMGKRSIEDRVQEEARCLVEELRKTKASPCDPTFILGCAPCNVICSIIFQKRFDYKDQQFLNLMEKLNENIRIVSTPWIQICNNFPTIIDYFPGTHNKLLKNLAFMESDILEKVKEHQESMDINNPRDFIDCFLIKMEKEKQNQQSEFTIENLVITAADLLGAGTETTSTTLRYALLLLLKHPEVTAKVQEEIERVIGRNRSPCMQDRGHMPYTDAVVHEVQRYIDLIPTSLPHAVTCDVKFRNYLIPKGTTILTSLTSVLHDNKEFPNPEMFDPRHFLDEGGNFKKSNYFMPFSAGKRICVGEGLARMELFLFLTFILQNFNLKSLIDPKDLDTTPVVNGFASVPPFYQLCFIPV

[24] = biological target: Cytochrome P450 3A4 (Homo sapiens, UniProt P08684); experiment: as §1; type: ADME; conditions: 10 µM
Sequence of Cytochrome P450 3A4 (P08684 whole entry): as the sequence (P08684 whole entry) above

[25] = Plasma protein binding in rat; type: ADME, cell-free
[26] = biological target: T2, Transthyretin (Homo sapiens, UniProt P02766); experiment: Binding affinity to human plasma TTR tetramer assessed as displacement of diclofenac-coupled FITC by fluorescence polarization assay; type: cell-free
[27] = biological target: T2, Transthyretin; experiment: Stabilization of human plasma TTR assessed as inhibition of formation of high molecular weight forms of TTR with acetate buffer at pH 4 by measured at 50 uM after 72 hrs by acid-induced aggregation assay; type: cell-free
[28] = biological target: T2, Transthyretin; experiment: Stabilization of human plasma TTR assessed as increase in dimer band intensity at 50 uM measured after 72 hrs by Western blotting analysis; type: cell-free
[29] = Disruption of retional-induced bacterially expressed MBP-tagged RBP4-TTR (unknown origin) protein-protein interaction measured by d2 dye based HTFR assay; parameters: species or system Homo sapiens
[30] = biological target: Cytochrome P450 2C19 (Homo sapiens, UniProt P33261); experiment: as §4; type: ADME; conditions: 10 µM
Sequence of Cytochrome P450 2C19 (P33261 whole entry): as the sequence (P33261 whole entry) above

[31] = biological target: T2, Transthyretin; experiment: Stabilization of human plasma TTR assessed as supression of low pH mediated TTR aggregate formation at 50 uM using pH 4 buffer; type: cell-free
[32] = tested on: Mus musculus; experiment: Effect of TTR level in po dosed mouse serum; type: functional, organism-based
[33] = tested on: Mus musculus; experiment: Reduction in serum RBP4 level in mouse measured at 25 mg/kg, po after 1 hr
[34] = tested on: Mus musculus; experiment: Reduction in serum RBP4 level in mouse measured at 25 mg/kg, po after 2 hrs
[35] = biological target: T2, Transthyretin; experiment: Stabilization of human plasma TTR assessed as supression of low pH mediated TTR aggregate formation at 50 uM using pH 4.0 buffer
[36] = tested on: Mus musculus; experiment: Reduction in serum RBP4 level in mouse measured at 25 mg/kg, po after 6 hrs; type: functional
Summary of the method: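 Balb/c mice given a single oral dose, 25 mg/kg, in 0.9% NaCl/2% Tween 80, with a vehicle group. […] Three to eight mice per group; mean ± SD.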

[37] = Microsomal stability in rat liver microsomes assessed as parent compound remaining measured after 30 min; type: ADME, Microsome; conditions: 0.5 h

Cc1n[nH]c(C)c1N1CCN(c2cc(C(N)=O)ccc2F)CC1
IC50 [1]: > 3 µM

Cc1n[nH]c(C)c1N1CCN(c2cccc(C(=O)O)c2F)CC1
IC50 [1]: > 3 µM

Cc1n[nH]c(C)c1N1CCN(c2cc(C(=O)O)ccc2F)CC1 [listing 1 of 3 here]
IC50 [1]: > 3 µM
Stability [2]: 102%
inhibition at 10 µM [3]: 10.4%
inhibition at 10 µM [4]: 8.1%
inhibition at 10 µM [5]: -2.2%
PPB [6]: 83%
inhibition in vivo at 25 mg/kg [7]: 66%
clearance [8]: 5.9 mL/min/kg
half-life [9]: 305 min
Vd [10]: 2.18 L/kg
AUC(0-t) [11]: 6210 ng·h/mL
AUC [12]: 6240 ng·h/mL
IC50 [13]: > 30 µM
Cmax [14]: 1560 ng/mL
half-life [15]: 323 min
AUC(0-t) [16]: 16000 ng·h/mL
AUC(0-inf) [17]: 16100 ng·h/mL
EC50 [18]: > 30 µM
C0 [19]: 1620 ng/mL

Cc1n[nH]c(C)c1CCCOc1cc(C(=O)O)ccc1F [ACORAMIDIS]
IC50 [1]: > 30 µM

Cc1n[nH]c(C)c1N1CCN(c2cc(F)cc(C(=O)O)c2)CC1
IC50 [1]: > 3 µM

Cc1n[nH]c(C)c1N1CCN(c2cccc(C(=O)O)c2)CC1
IC50 [1]: > 30 µM

Cc1n[nH]c(C)c1N1CCN(c2cc(-c3nn[nH]n3)ccc2F)CC1
IC50 [1]: > 3 µM
solubility kinetic [20]: ≥ 200 µM
CLH [21]: 0.0184 mL/min/mg
Stability [22]: 71.4%
inhibition at 10 µM [3]: 26.3%
inhibition at 10 µM [23]: -4.8%
inhibition at 10 µM [4]: 0.8%
inhibition (INH) [24]: 18.9%
PPB [25]: 94%

O=C(O)c1ccc(F)c(N2CCN(c3nn[nH]n3)CC2)c1
IC50 [26]: > 30000 nM
IC50 [1]: > 3 µM

Cc1noc(C)c1N1CCN(c2cc(C(=O)O)ccc2F)CC1
IC50 [1]: > 3 µM

O=C(O)c1ccc2nc(-c3cc(Cl)cc(Cl)c3)oc2c1
IC50 [1]: > 30 µM
Activity [27]: Active
Activity [28]: Active

Cc1n[nH]c(C)c1N1CC2(CN(c3cc(C(=O)O)ccc3F)C2)C1
IC50 [26]: > 30000 nM
IC50 [1]: > 3 µM

Cc1n[nH]c(C)c1N1CCN(c2cc(C(=O)O)ccc2I)CC1
IC50 [29]: 2650 nM
IC50 [26]: 190 nM

Cc1n[nH]c(C)c1N1CCN(c2cc(C(=O)O)ccc2Cl)CC1
IC50 [1]: > 3 µM
solubility kinetic [20]: ≥ 200 µM
inhibition at 10 µM [3]: 25.2%
inhibition (INH) [30]: 1.85%
inhibition at 10 µM [4]: 10%
inhibition (INH) [24]: 19.5%
PPB [25]: 89%

Cc1n[nH]c(C)c1N1CCN(c2ccc(F)c(C(=O)O)c2)CC1
IC50 [1]: > 3 µM

Cc1n[nH]c(C)c1N1CCN(c2cc(C(=O)O)ccc2F)CC1 [listing 2 of 3 here]
Activity [31]: Active
Activity [27]: Active
Activity [28]: Active
Activity [32]: inactive
inhibition [33]: Active
inhibition [34]: Active
Activity [35]: Active

Cc1ccc(C(=O)O)cc1N1CCN(c2c(C)n[nH]c2C)CC1
IC50 [1]: > 3 µM
solubility kinetic [20]: ≥ 200 µM
inhibition at 10 µM [3]: 56.2%
inhibition at 10 µM [23]: 0.06%
inhibition at 10 µM [4]: 7.34%
inhibition at 10 µM [5]: -5.2%

Cc1n[nH]c(C)c1N1C[C@H]2CN(c3cc(C(=O)O)ccc3F)C[C@H]2C1
IC50 [26]: 2820 nM
IC50 [1]: > 3 µM

Cc1n[nH]c(C)c1N1CCN(c2cc(C(=O)O)ccc2C(F)(F)F)CC1
IC50 [1]: > 3 µM
solubility kinetic [20]: ≥ 200 µM
inhibition at 10 µM [3]: 17.1%
inhibition (INH) [30]: 2.3%
inhibition at 10 µM [4]: 5.9%
inhibition (INH) [24]: 14.8%
PPB [6]: 86%

Cc1n[nH]c(C)c1N1CCN(c2cc(C(=O)O)ccc2F)CC1 [listing 3 of 3 here]
inhibition in vivo at 25 mg/kg [36]: 81%

Cc1n[nH]c(C)c1N1CCC2(CCN(c3cc(C(=O)O)ccc3F)C2)C1 (racemic)
IC50 [26]: 1080 nM
IC50 [1]: > 3 µM

O=C(O)c1ccc(F)c(N2CCN(c3ccccc3C(F)(F)F)CC2)c1
IC50 [26]: 1700 nM
IC50 [1]: > 3 µM

Cc1cc(F)c(N2CCN(c3c(C)n[nH]c3C)CC2)cc1C(=O)O
IC50 [1]: > 3 µM
solubility kinetic [20]: ≥ 200 µM
Stability [37]: 105%
inhibition at 10 µM [3]: 1.1%
inhibition at 10 µM [23]: -3%
inhibition at 10 µM [4]: 9.2%
inhibition (INH) [24]: 31.7%
PPB [6]: 87%
PPB [25]: 93%

— ChEMBL document CHEMBL5032506, “Identification of Transthyretin Tetramer Kinetic Stabilizers That Are Capable of Inhibiting the Retinol-Dependent Retinol Binding Protein 4-Transthyretin Interaction: Potential Novel Therapeutics for Macular Degeneration, Transthyretin Amyloidosis, and Their Common Age-Related Comorbidities” (J Med Chem, 2021)
